The record followed here is ChEMBL document CHEMBL1154598, “7-Hydroxy-benzopyran-4-one derivatives: a novel pharmacophore of peroxisome proliferator-activated receptor alpha and -gamma (PPARalpha and gamma) dual agonists” (J Med Chem, 2009).

The term EC50 denotes the concentration needed to bring the measured effect to its halfway point.

Data set [1] has as its target T1, Peroxisome proliferator-activated receptor alpha (Homo sapiens) (UniProt Q07869).
T1 sequence (whole entry): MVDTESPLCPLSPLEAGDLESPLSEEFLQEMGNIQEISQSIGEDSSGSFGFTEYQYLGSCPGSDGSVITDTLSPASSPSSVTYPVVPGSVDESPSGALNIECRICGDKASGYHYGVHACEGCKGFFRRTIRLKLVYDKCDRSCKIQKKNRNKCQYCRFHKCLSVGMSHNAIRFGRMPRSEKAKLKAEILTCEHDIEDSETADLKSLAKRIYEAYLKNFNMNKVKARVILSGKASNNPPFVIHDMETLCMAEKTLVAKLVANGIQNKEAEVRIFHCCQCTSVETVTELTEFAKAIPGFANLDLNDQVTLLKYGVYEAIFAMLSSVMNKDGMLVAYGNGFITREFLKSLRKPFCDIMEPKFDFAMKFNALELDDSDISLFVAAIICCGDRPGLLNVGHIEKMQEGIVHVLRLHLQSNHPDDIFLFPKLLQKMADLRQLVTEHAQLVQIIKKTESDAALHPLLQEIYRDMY
Put plainly: Agonist activity at human PPARalpha expressed in HEK293 cells co-transfected with PPRE assessed as beta-galactosidase signal at 25 uM after 48 hrs by reporter gene assay relative to control. In kind it is functional, cell-based. The method, boiled down:
(§1)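 Human PPARα transactivation in HEK293 cells grown in DMEM/F-12 with 10% heat-inactivated FBS. Cells were transfected with FuGENE 6 using a PPRE-luciferase reporter, pBI-G-hPPARα and a β-galactosidase control plasmid. After 24 h they were replated at 5 × 10⁴ cells/well, attached overnight, then dosed for 48 h with 0.1% DMSO as vehicle. Luciferase was normalized to β-gal and expressed as fold over vehicle. Two experiments, each in triplicate.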

Data set [2] has as its target T2, Peroxisome proliferator-activated receptor gamma (Homo sapiens) (UniProt P37231).
T2 sequence (whole entry): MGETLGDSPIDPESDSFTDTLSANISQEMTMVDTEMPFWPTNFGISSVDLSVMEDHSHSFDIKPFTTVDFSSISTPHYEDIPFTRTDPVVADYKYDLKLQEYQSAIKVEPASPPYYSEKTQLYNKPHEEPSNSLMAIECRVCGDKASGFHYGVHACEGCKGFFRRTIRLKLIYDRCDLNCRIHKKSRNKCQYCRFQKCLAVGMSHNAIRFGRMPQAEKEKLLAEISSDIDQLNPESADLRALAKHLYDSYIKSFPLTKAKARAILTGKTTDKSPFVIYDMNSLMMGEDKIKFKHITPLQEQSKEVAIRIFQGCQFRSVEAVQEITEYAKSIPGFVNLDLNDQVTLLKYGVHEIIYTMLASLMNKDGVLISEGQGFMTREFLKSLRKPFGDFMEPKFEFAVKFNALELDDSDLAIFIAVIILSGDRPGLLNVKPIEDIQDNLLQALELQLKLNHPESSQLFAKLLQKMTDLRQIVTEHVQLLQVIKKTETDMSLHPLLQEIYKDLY
In words: Agonist activity at human PPARgamma expressed in HEK293 cells co-transfected with PPRE assessed as beta-galactosidase signal at 25 uM after 48 hrs by reporter gene assay relative to control. It counts as functional, cell-based. Put shortly:
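HEK293 cells were transfected with FuGENE 6 using a PPRE-luciferase reporter, pSG5-hPPARγ1 and a β-galactosidase control plasmid. After 24 h they were replated at 5 × 10⁴ cells/well, attached overnight, then treated for 48 h with 0.1% DMSO as vehicle. Luciferase was read, normalized to the β-gal signal and reported as fold activation over vehicle. Mean of two experiments in triplicate.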
In general terms: In a reporter assay the amount or activity of a reporter protein is the signal.

Data set [3] addresses T1, Peroxisome proliferator-activated receptor alpha (Homo sapiens). Put plainly: Agonist activity at human PPARalpha expressed in HEK293 cells co-transfected with PPRE assessed as beta-galactosidase signal at 40 uM after 48 hrs by reporter gene assay relative to control. In kind it is functional, cell-based. Put shortly:
as §1

Data set [4] in a line: Cytotoxicity against HEK293 cells assessed as viable cells at 100 uM after 48 hrs by aqueous one solution cell proliferation assay relative to control. In kind it is cell-based. The following applies: human, read-out: Activity. Put shortly:
(§2)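 HEK293 cells were seeded overnight, then exposed to 0–100 μM compound for 48 h at 37 °C in 5% CO₂. MTS reagent was added for a further 2 h and absorbance read at 490 nm. Viability is given as % relative to DMSO vehicle control. Two experiments, each in quadruplicate.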

In data set [5] the target is T3, Peroxisome proliferator-activated receptor alpha (Homo sapiens, UniProt Q07869).
T3 sequence (Q07869 whole entry): T1 sequence (whole entry)
Put plainly: Agonist activity at human PPARalpha assessed as luciferase activity by transactivation assay. In kind it is functional.

The target in data set [6] is T4, Peroxisome proliferator-activated receptor gamma (Homo sapiens, UniProt P37231).
T4 sequence (P37231 whole entry): T2 sequence (whole entry)
In words: Agonist activity at human PPARgamma assessed as luciferase activity by transactivation assay. In kind it is functional. The method, boiled down:
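Transiently transfected HEK293 (PPRE-luciferase reporter plus pSG5-hPPARγ1 and β-gal control), compound exposure 48 h. EC50 is the ligand concentration giving half-maximal fold induction of β-gal-normalized luciferase, fitted by nonlinear regression. Means of three experiments.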

Data set [7] can be described thus: Cytotoxicity against HEK293 cells assessed as viable cells at 50 uM after 48 hrs by aqueous one solution cell proliferation assay relative to control. In kind it is cell-based. The following applies: human, read-out: Activity. The method, boiled down: as §2

Active and inactive are the calls of the source. The rule behind the calls is not given here. Bounds are passed on as bounds.

For the compound `COc1ccc(-c2coc3cc(O)ccc3c2=O)cc1`, the fold change (FC) in data set [1] was found to be 7.5; in data set [2], 12.8; in data set [3], 7.8.

Turning to `COc1ccc(/C=C/C(=O)c2ccc(O)cc2O)cc1`, the fold change (FC) in data set [2] stood at 2.6. Take `O=c1c(-c2ccc3c(c2)OCCO3)coc2cc(O)ccc12`: the fold change (FC) in data set [2] turned out to be 11.3. Regarding `O=c1cc(-c2ccc(O)c(O)c2)oc2ccccc12`, the fold change (FC) worked out at 2.8 in data set [1], 5 in data set [2] and 7.7 in data set [3]. Take `O=c1cc(-c2ccc(O)cc2)oc2cccc(O)c12`: the results for the fold change (FC) in data set [1], in data set [2] and in data set [3] were 2.4, 8.9 and 3.7, respectively. Turning to `O=c1c(-c2ccc(O)cc2)coc2cc(O)ccc12`, the fold change (FC) in data set [1] was 6.2; in data set [2] it was 9.6; in data set [3] it was 13.4. Take `O=c1c(-c2ccc3c(c2)OCO3)coc2cc(OC3CCCCO3)ccc12` (stereo unspecified): the fold change (FC) in data set [2] was 9.4. Take `O=c1c(-c2ccc(O)cc2)coc2cc(O)c(O)cc12`: the fold change (FC) in data set [1] was 1.8; in data set [2] it was 4.4; in data set [3] it was 4. Take `O=c1c(-c2cccc(OC(F)(F)F)c2)coc2cc(O)ccc12`: in data set [2], the fold change (FC) was found to be 2.1. Still for that read-out and setting: then `Oc1ccc(-c2n[nH]c(C(F)(F)F)c2-c2ccc(F)cc2)c(O)c1`, with 3.9; and `COc1ccccc1/C=C/C(=O)c1ccc(O)cc1O`, with 1.1. As to `O=c1c(-c2ccc(C(F)(F)F)cc2)coc2cc(O)ccc12`, the fold change (FC) in data set [2] was found to be 4.4. For `COc1ccccc1-c1coc2cc(O)ccc2c1=O`, the fold change (FC) in data set [2] stood at 1.6. As for `O=c1cc(-c2cccc(O)c2)oc2cc(O)ccc12`, the fold change (FC) in data set [1] was determined as 8.2; in data set [2] it was 6.3; in data set [3] it was 14.8.

Turning to `COc1ccc2c(=O)c(-c3ccc4c(c3)OCO4)coc2c1`, the fold change (FC) in data set [1] was 2.2; in data set [2], 25.2; in data set [3], 2.4. With `O=c1c(-c2cccc(F)c2)coc2cc(O)ccc12`, the fold change (FC) in data set [2] is 4.1. For `COc1cc(-c2coc3cc(O)ccc3c2=O)cc(OC)c1OC`, the outcome in data set [2] was inactive.

For `Oc1ccc(-c2n[nH]cc2-c2ccc3c(c2)OCO3)c(O)c1`, the outcome in data set [2] was inactive. Regarding `O=c1c(-c2ccc(F)cc2F)coc2cc(O)ccc12`, in data set [2], the fold change (FC) came to 13.8.

On to `COc1cc(-c2oc3cc(O)cc(O)c3c(=O)c2O)cc(OC)c1O`, for which the fold change (FC) in data set [2] was 1.2. On the same count and under the same terms, the figure for `CCc1cc2c(=O)c(-c3ccc4c(c3)OCO4)c(C)oc2cc1O` is 5.3. In the case of `COc1ccc(-c2cc(=O)c3c(O)cc(O)cc3o2)cc1`, the fold change (FC) in data set [1] amounted to 2.3; in data set [2] it was 7.7; in data set [3] it was 5.2.

As to `COc1ccc(-c2cc(=O)c3c(O)cc(O)cc3o2)cc1O`, the fold change (FC) in data set [1] was 2.8; in data set [2], 7.3; in data set [3], 3.8. For the compound `CCc1cc2c(=O)c(-c3ccc4c(c3)OCO4)c(C(F)(F)F)oc2cc1O`, the outcome in data set [2] was inactive. Turning to `COc1ccc(/C=C/C(=O)c2ccc(O)cc2O)cc1OC`, the fold change (FC) in data set [2] came out at 3.5. The same measure, in the same setting: then `COc1cccc(/C=C/C(=O)c2ccc(O)cc2O)c1`, with 2.1. For the compound `Oc1ccc(-c2n[nH]cc2-c2ccc(F)cc2)c(O)c1`, the fold change (FC) in data set [2] came out at 1.7. `O=c1c(-c2ccc(O)cc2)coc2cc(O)cc(O)c12`: in data set [2], the fold change (FC) was 3.4. For the compound `O=c1c(O)c(-c2ccc(O)c(O)c2)oc2cc(O)cc(O)c12`, in data set [2], the fold change (FC) came to 1.3. The same measure, in the same setting: the figure for `COc1ccc(-c2c(-c3ccc(O)cc3O)n[nH]c2C)cc1` is 2.2.

In the case of `COc1cc(-c2cc(=O)c3c(O)cc(O)cc3o2)ccc1O`, the fold change (FC) in data set [1] is 1.1; in data set [2], 2.2; in data set [3] it was 1.3. Take `O=c1c(-c2cc(O)cc(O)c2)coc2cc(O)ccc12`: the fold change (FC) in data set [2] came out at 7.4. `Cc1[nH]nc(-c2ccc(O)cc2O)c1-c1ccc(F)cc1`: the fold change (FC) in data set [2] is 5.3.

As for `O=c1c(-c2cc(F)c(F)c(F)c2)coc2cc(O)ccc12`, the fold change (FC) in data set [2] was determined as 1.4. For `O=c1cc(-c2ccccc2O)oc2cc(O)ccc12`, the fold change (FC) in data set [1] was determined as 3.6; in data set [2], 6.8; in data set [3], 4.9.

Consider `CN(CCOc1ccc(CC2SC(=O)NC2=O)cc1)c1ccccn1` (stereo unspecified) [ROSIGLITAZONE], for which, in data set [4], the viability at 48 h, 100 µM worked out at 46%.

As for `O=c1c(-c2ccc3c(c2)OCCO3)coc2cc(OC3CCCCO3)ccc12` (stereo unspecified), the figures for the fold change (FC) in data set [1], in data set [2] and in data set [3] were 2.5, 2 and 3.3, respectively. As to `O=c1c(-c2ccc(Cl)cc2)coc2cc(O)ccc12`, the fold change (FC) in data set [2] stood at 2.6. Consider `COc1cc(-c2coc3cc(OC4CCCCO4)ccc3c2=O)cc(OC)c1OC` (stereo unspecified), for which, in data set [2], the fold change (FC) came out at 2.3. With `CN(CCOc1ccc(C[C@H](Nc2ccccc2C(=O)c2ccccc2)C(=O)O)cc1)c1ccccn1`, the viability at 48 h, 100 µM in data set [4] was 33%. As to `COc1c(F)cc(F)cc1-c1coc2cc(O)ccc2c1=O`, the fold change (FC) in data set [2] came to 7.5. Turning to `COc1ccc(-c2oc3cc(O)ccc3c(=O)c2O)cc1OC`, the fold change (FC) in data set [2] was 2.4.

Take `O=c1c(-c2ccc(O)c(O)c2)coc2cc(O)ccc12`: in data set [2], the fold change (FC) was found to be 7.5. With `O=C(/C=C/c1ccc(O)cc1)c1ccc(O)cc1O`, the fold change (FC) in data set [2] is 1.3. As to `COc1ccc(-c2coc3cc(O)ccc3c2=O)cc1OC`, the fold change (FC) in data set [2] is 10.5. Still for that read-out and setting: then `CCc1cc2c(=O)c(-c3ccc4c(c3)OCO4)coc2cc1O`, with 12.7. Regarding `O=c1cc(-c2ccc(O)cc2)oc2ccc(O)cc12`, the fold change (FC) stood at 2.6 in data set [1], 5 in data set [2] and 3.5 in data set [3]. Consider `O=c1c(-c2ccc(F)cc2)coc2cc(O)ccc12`, for which the fold change (FC) in data set [1] worked out at 8.6; in data set [2], 148; in data set [3] it was 28.7. The figures for the concentration for a half-maximal effect (EC50) in data set [5] and in data set [6] were 33.1 µM and 15.4 µM, respectively. For the same compound, the viability at 48 h, 50 µM in data set [7] was above 67%.

Take `COc1ccc([C@@H]2CC(=O)c3c(O)cc(O)cc3O2)cc1O`: the figures for the fold change (FC) in data set [1], in data set [2] and in data set [3] were 1.9, 3.8 and 2, respectively. For the compound `COc1ccc(-c2coc3cc(O)ccc3c2=O)c(OC)n1`, the result in data set [2] was inactive. Still for that read-out and setting: the entry for `O=c1c(-c2cccc(OCc3ccccc3)c2)coc2cc(O)ccc12` is “inactive”.

`CCc1cc2c(=O)c(-c3ccc4c(c3)OCO4)c(C)oc2cc1OCC(=O)O`: the fold change (FC) in data set [2] is 2.3. In the case of `O=c1cc(-c2ccc(O)cc2)oc2cc(O)ccc12`, the results for the fold change (FC) in data set [1], in data set [2] and in data set [3] were 1.5, 5 and 2.6, respectively. Regarding `O=C1C[C@@H](c2ccc(O)cc2)Oc2cc(O)cc(O)c21`, the fold change (FC) is 1.2 in data set [1], 1.7 in data set [2] and 1.7 in data set [3].
